Test results from ChEMBL document CHEMBL1153467, “Synthesis and biological evaluation of imidazole derivatives as novel NOP/ORL1 receptor antagonists: exploration and optimization of alternative pyrazole structure” (Bioorg Med Chem Lett, 2009).

Assays:
Nociceptin receptor [1] = molecular target: T1, Nociceptin receptor (Homo sapiens, UniProt P41146); assay: Displacement of [125I]Tyr14-nociceptin from human ORL1 receptor expressed in CHO cells; assay type: cell-based
Procedure, shortened: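 Competition binding to human ORL1 receptors transfected into CHO cells, with [¹²⁵I][Tyr¹⁴]nociceptin as radioligand; values given as IC₅₀.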

Nociceptin receptor [2] = molecular target: T1, Nociceptin receptor; assay: Displacement of [125I]Tyr14-nociceptin from human ORL1 receptor expressed in CHO cells at 1 uM; assay type: cell-based
Procedure, shortened: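 Same radioligand displacement at human ORL1 in CHO cells ([¹²⁵I][Tyr¹⁴]nociceptin), but reported as % inhibition of binding at a single 1 μM test concentration.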

Nociceptin receptor [3] = molecular target: T1, Nociceptin receptor; assay: Antagonist activity at human cloned ORL1 receptor expressed in CHO cells assessed as inhibition of nociceptin/orphanin FQ-stimulated [35S]GTPgammaS binding; assay type: functional, cell-based
Procedure, shortened: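 Functional antagonism measured by stimulation of [³⁵S]GTPγS binding to membranes from CHO cells expressing ORL1, run per an earlier published protocol.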

[4] = molecular target: Voltage-gated inwardly rectifying potassium channel KCNH2 (Homo sapiens, UniProt Q12809); assay: Displacement of [35S]MK499 from human ERG expressed in HEK293 cells overexpressing Ikr channel protein; assay type: cell-based
Sequence of Voltage-gated inwardly rectifying potassium channel KCNH2 (Q12809 whole entry): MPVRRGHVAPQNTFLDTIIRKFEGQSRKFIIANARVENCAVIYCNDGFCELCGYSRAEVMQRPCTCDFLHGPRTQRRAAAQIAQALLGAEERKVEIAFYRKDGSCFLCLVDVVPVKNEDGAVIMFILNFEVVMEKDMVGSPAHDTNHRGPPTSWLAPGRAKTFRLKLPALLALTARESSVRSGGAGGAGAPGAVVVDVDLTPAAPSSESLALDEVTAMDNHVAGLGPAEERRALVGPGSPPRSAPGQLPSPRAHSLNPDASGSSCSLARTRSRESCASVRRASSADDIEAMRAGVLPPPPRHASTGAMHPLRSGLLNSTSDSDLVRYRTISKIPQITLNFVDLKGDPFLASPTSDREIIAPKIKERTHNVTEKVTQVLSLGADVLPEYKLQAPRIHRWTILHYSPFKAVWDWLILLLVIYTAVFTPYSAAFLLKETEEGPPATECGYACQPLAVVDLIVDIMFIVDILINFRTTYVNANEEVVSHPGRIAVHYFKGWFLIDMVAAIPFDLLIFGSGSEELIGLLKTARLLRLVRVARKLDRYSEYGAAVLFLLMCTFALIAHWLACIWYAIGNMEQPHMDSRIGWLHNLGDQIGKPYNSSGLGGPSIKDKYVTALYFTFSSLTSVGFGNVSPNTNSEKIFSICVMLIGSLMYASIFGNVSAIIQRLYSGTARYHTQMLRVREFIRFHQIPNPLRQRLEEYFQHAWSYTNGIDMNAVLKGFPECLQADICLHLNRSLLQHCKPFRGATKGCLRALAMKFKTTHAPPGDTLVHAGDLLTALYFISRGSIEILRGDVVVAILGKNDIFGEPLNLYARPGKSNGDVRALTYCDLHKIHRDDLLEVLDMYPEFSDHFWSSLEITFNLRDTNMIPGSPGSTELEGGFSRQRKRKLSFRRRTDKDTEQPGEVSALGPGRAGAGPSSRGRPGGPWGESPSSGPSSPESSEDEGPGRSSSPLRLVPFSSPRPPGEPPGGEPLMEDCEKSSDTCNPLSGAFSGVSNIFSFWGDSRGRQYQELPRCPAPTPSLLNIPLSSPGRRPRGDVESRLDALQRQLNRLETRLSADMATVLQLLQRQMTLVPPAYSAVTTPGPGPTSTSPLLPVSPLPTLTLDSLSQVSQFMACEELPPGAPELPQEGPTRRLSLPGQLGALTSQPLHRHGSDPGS

MDR1 (human) = assay: Apparent permeability across pig L-MDR1 cells overexpressing human MDR1; assay type: ADME, cell-based, Sus scrofa; conditions: LLC-PK1
Procedure, shortened: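 P-gp transporter efflux assay: apparent permeability (Papp) reported in 10⁻⁶ cm/s; efflux expressed as the B–A/A–B ratio, with ratio accuracy considered compromised when Papp <10.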

[5] = Efflux ratio of permeability from basolateral to apical side over apical to basolateral side in pig L-MDR1 cells overexpressing human MDR1
[6] = Metabolic stability in human liver microsomes at 1 uM after 30 mins; assay type: ADME, Microsome; conditions: read-out: Stability
Procedure, shortened: (§1)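 Parent compound at 1 μM was incubated with human or rat liver microsomes (0.25 mg protein/ml) for 30 min at 37 °C; stability was read out as % parent remaining.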

[7] = Metabolic stability in rat liver microsomes at 1 uM after 30 mins; assay type: ADME, Microsome; conditions: read-out: Stability; procedure, shortened: as §1
[8] = Clearance in rat at 1 mg/kg, iv; assay type: ADME, organism-based; design: dose 1 mg/kg, route intravenous; conditions: in vivo
[9] = Half life in rat at 1 mg/kg, iv; assay type: ADME, organism-based; design: dose 1 mg/kg, route intravenous; conditions: in vivo
[10] = Oral bioavailability in rat at 3 mg/kg; assay type: ADME, organism-based; conditions: in vivo

T1 sequence (P41146 whole entry): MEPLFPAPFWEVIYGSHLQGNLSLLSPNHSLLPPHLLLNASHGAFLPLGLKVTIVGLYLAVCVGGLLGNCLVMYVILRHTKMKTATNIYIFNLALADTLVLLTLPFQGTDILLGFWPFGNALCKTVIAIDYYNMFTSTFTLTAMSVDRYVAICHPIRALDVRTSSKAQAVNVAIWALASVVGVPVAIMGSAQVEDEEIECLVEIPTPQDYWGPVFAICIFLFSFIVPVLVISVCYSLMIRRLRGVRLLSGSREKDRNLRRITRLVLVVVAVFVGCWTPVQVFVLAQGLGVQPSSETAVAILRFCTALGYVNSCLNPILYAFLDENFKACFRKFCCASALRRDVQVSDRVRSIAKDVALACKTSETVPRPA

SMILES	IC50 (Nociceptin receptor [1]) [nM]	inhibition (Nociceptin receptor [2]) [%]	further results
Cn1c(CNC2CCCC2)nnc1-c1cc(F)cc(F)c1	> 1000	19	–
FC(F)Cn1c(CNC2CCCC2)nc(-c2ccc(Cl)cc2Cl)c1-c1ccc(Cl)cc1	500	–	–
Clc1ccc(-c2nc(CNC3CCCC3)cn2-c2ccc(Cl)cc2Cl)cc1	620	–	–
Cc1c(CNC2CCCC2)cc(-c2ccc(Cl)cc2Cl)n1-c1ccc(Cl)cc1	200	–	–
CC(C)(C)n1c(CNC2CCCC2)nc(-c2ccc(Cl)cc2Cl)c1-c1ccc(Cl)cc1	> 1000	26	–
Clc1ccc(-c2nc(CNC3CCCC3)nn2-c2ccc(Cl)cc2Cl)cc1	> 1000	48	–
Clc1ccc(-c2c(-c3ccc(Cl)cc3Cl)nc(CNC3CCCC3)n2C2CCCCC2)cc1	> 1000	48	–
Cn1c(CNC2CCCC2)nc(-c2ccc(Cl)cc2)c1-c1ccc(Cl)cc1Cl	850	–	–
Clc1ccc(-c2c(-c3ccc(Cl)cc3Cl)nc(CNC3CCCC3)n2C2CCC2)cc1	530	–	–
Clc1ccc(-c2c(-c3ccc(Cl)cc3Cl)nc(CNC3CCCC3)n2C2CCCC2)cc1	> 1000	43	–
Cc1c(CNC2CCCC2)nnn1-c1ccc(F)c(F)c1	> 1000	40	–
FC(F)(F)Cn1c(CNC2CCCC2)nc(-c2ccc(Cl)cc2Cl)c1-c1ccc(Cl)cc1	> 1000	32	–
Clc1ccc(-c2oc(CNC3CCCC3)nc2-c2ccc(Cl)cc2Cl)cc1	> 1000	28	–
Clc1ccc(-c2c(-c3ccc(Cl)cc3Cl)nc(CNC3CCCC3)n2C2CC2)cc1	190	–	–
Cc1nn(-c2ccccc2)c(C)c1CNC1CCCC1	> 1000	44	–
Clc1ccc(-c2sc(CNC3CCCC3)nc2-c2ccc(Cl)cc2Cl)cc1	> 1000	7	–
Cn1c(CNC2CCCC2)nc(-c2ccc(Cl)cc2Cl)c1-c1ccc(Cl)cc1	520	–	–
CC(C)Cn1c(CNC2CCCC2)nc(-c2ccc(Cl)cc2Cl)c1-c1ccc(Cl)cc1	540	–	–
Cc1c(CNC2CCCC2)oc(-c2ccc(Cl)cc2Cl)c1-c1ccc(Cl)cc1	> 1000	25	–

Molecules with a lower IC50 (Nociceptin receptor [1]), results first:

IC50 (Nociceptin receptor [1]) [nM]	inhibition (Nociceptin receptor [2]) [%]	SMILES	further results
160	–	FCCn1c(CNC2CCCC2)nc(-c2ccc(Cl)cc2Cl)c1-c1ccc(Cl)cc1	–
160	–	CCC(CC)n1c(CNC2CCCC2)nc(-c2ccc(Cl)cc2Cl)c1-c1ccc(Cl)cc1	–
160	–	CCn1c(CNC2CCCC2)nc(-c2ccc(Cl)cc2Cl)c1-c1ccc(Cl)cc1	–
130	–	Clc1ccc(-c2cc(CNC3CCCC3)nn2-c2ccc(Cl)cc2Cl)cc1	–
96	–	FCC(CF)n1c(CNC2CCCC2)nc(-c2ccc(Cl)cc2Cl)c1-c1ccc(Cl)cc1	–
33	–	CC(C)n1c(CNC2CCCC2)nc(-c2ccc(Cl)cc2Cl)c1-c1ccc(Cl)cc1	–
28	–	Cc1c(CNC2CCCC2)nc(-c2ccc(Cl)cc2Cl)n1-c1ccc(Cl)cc1	–
26	–	Cc1ccc(-n2c(-c3ncccc3Cl)nc(CNC3CCCC3)c2C)cn1	–
11	–	Cc1nc(CNC2CCCC2)n(C(C)C)c1-c1ccc(Cl)cc1	IC50 [4]: 3200 nM; Papp (MDR1 (human)): 18.2 ×10⁻⁶ cm/s; Ratio [5]: 1
9.1	–	Cc1ccc(-n2c(-c3ncccc3Cl)nc(CN[C@H]3CC[C@@H](F)C3)c2C)cn1	IC50 (Nociceptin receptor [3]): 3.7 nM; Papp (MDR1 (human)): 16.8 ×10⁻⁶ cm/s
8.6	–	Cc1nc(CN[C@H]2CC[C@@H](F)C2)c(C(C)C)n1-c1cc(F)cc(F)c1	IC50 (Nociceptin receptor [3]): 4.5 nM; IC50 [4]: 34000 nM; Papp (MDR1 (human)): 34 ×10⁻⁶ cm/s; Ratio [5]: 3.2
7.6	–	COCCc1nc(CN[C@H]2CC[C@@H](F)C2)n(C(C)C)c1-c1ccc(Cl)cc1	IC50 (Nociceptin receptor [3]): 5.6 nM; Papp (MDR1 (human)): 28.6 ×10⁻⁶ cm/s
4.7	–	Cc1ccc(-n2c(-c3ncccc3Cl)nc(CNC3CCCC3)c2C(C)C)cn1	IC50 (Nociceptin receptor [3]): 9.6 nM; IC50 [4]: 9900 nM; Papp (MDR1 (human)): 25 ×10⁻⁶ cm/s; Ratio [5]: 22.9
3.2	–	CCc1c(CN[C@H]2CC[C@@H](F)C2)nc(-c2ncccc2Cl)n1-c1ccc(C)nc1	IC50 (Nociceptin receptor [3]): 2.3 nM; IC50 [4]: 15000 nM; Papp (MDR1 (human)): 20.6 ×10⁻⁶ cm/s; remaining at 0.5 h, 1 µM [6]: 85%; remaining at 0.5 h, 1 µM [7]: 82%; clearance [8]: 114 mL/min/kg; half-life [9]: 30 min; bioavailability [10]: 10%; Ratio [5]: 19.7
1.4	–	Cc1ccc(-n2c(-c3ncccc3Cl)nc(CN[C@H]3CC[C@@H](F)C3)c2C(C)C)cn1	IC50 (Nociceptin receptor [3]): 2.3 nM; IC50 [4]: 15000 nM; Papp (MDR1 (human)): 24.1 ×10⁻⁶ cm/s; Ratio [5]: 21.8
